In ChEMBL document CHEMBL1157953, “Antiviral flavans from the leaves of Pithecellobium clypearia” (J Nat Prod, 2006):
Values after ≈ are worked out from the molar mass of the structure shown.

Assays:
[1] = system: Respiratory syncytial virus; assay: Antiviral activity against RSV Long in human Hep2 cells assessed as reduction of virus induced cytopathic effect; type: functional, organism-based; conditions: HEp-2
In short: (§1)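 CPE reduction assay: confluent monolayers received 0.1 mL of 100 TCID50 virus simultaneously with 0.1 mL of serial 2-fold sample dilutions. Samples were dissolved in DMSO, then diluted into maintenance medium (MEM, 1% FBS, gentamicin, L-glutamine). Incubation at 37 °C, 5% CO2 for 4-6 days. CPE was scored 0-4 against virus and cell controls. IC50 is the concentration halving CPE, estimated from plots.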

[2] = Selectivity index, CC50 for african green monkey Vero cells to IC50 for HSV1 15577; type: functional
In short: (§2)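 SI = CC50/IC50. CC50 came from an MTT assay: confluent monolayers were exposed in triplicate to sample dilutions for 3 days, then MTT was added for 3 h, formazan was dissolved in DMSO, and OD was read at 540/690 nm. CC50 is the concentration cutting viable cells to 50% of control. IC50 came from the CPE reduction assay in the matching cell line.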

Coxsackievirus B3 = assay: Antiviral activity against Cox B3 virus in human Hep2 cells assessed as reduction of virus induced cytopathic effect; type: functional, organism-based; conditions: Enterovirus B, HEp-2; in short: as §1
Human alphaherpesvirus 1 = assay: Antiviral activity against HSV1 15577 in african green monkey Vero cells assessed as reduction of virus induced cytopathic effect; type: functional, organism-based; conditions: Human alphaherpesvirus 1, Vero; in short: as §1
[3] = Cytotoxicity against african green monkey Vero cells after 3 days by MTT reduction assay; type: cell-based; conditions: chlorocebus sabaeus
In short: (§3)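 Serial sample dilutions (from 40 mg/mL DMSO stock; top test concentration 1000 µg/mL in maintenance medium, 1% FBS with gentamicin) added in triplicate to confluent monolayers, 37 °C, 5% CO2. After 3 days MTT added for 3 h; formazan dissolved in DMSO, OD read at 540 and 690 nm. CC50 = concentration reducing viable cells to 50% of medium control.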

[4] = Selectivity index, CC50 for human Hep2 cells to IC50 for Cox B3 virus; type: functional, HEp-2; in short: as §2
[5] = Cytotoxicity against human Hep2 cells after 3 days by MTT reduction assay; type: cell-based, HEp-2; in short: as §3
[6] = Cytotoxicity against MDCK cells after 3 days by MTT reduction assay; type: cell-based, Canis lupus familiaris; conditions: dog; in short: as §3
[7] = Selectivity index, CC50 for human Hep2 cells to IC50 for RSV Long; type: functional, HEp-2; in short: as §2
[8] = Selectivity index, CC50 for MDCK cells to IC50 for influenza A virus H1N1 A/NWS/33; type: functional; in short: as §2

Compound	IC50 [1] [µg/mL]	Ratio CC50/IC50 [2]	IC50 (Coxsackievirus B3) [µg/mL]	IC50 (Human alphaherpesvirus 1) [µg/mL]	CC50 at 72 h [3] [µg/mL]	Ratio CC50/IC50 [4]	CC50 at 72 h [5] [µg/mL]	MNTC at 72 h ([5]; read-out: MNCC) [µg/mL]	CC50 at 72 h [6] [µg/mL]	MNTC at 72 h ([6]; read-out: MNCC) [µg/mL]	Ratio CC50/IC50 [7]	Ratio CC50/IC50 [8]	MNTC at 72 h ([3]; read-out: MNCC) [µg/mL]
NC(=O)c1ncn([C@@H]2O[C@H](CO)[C@@H](O)[C@H]2O)n1 [RIBAVIRIN]	3 (≈ 12.3 µM)	–	–	–	–	–	–	–	–	–	–	–	–
Nc1nc2c(ncn2COCCO)c(=O)[nH]1 [ACYCLOVIR]	–	>2000	25 (≈ 111 µM)	0.25 (≈ 1.11 µM)	> 500	–	–	–	–	–	–	–	–
O=C(Oc1cc(O)c2c(c1)OC(c1cc(O)c(O)c(O)c1)CC2)c1cc(O)c(O)c(O)c1 (stereo not drawn)	5 (≈ 11.3 µM)	4	12.5 (≈ 28.3 µM)	30 (≈ 67.8 µM)	120 (≈ 271 µM)	7.6	95 (≈ 215 µM)	25	110 (≈ 249 µM)	62.5	19	7	31.3
